Arr AP2 block: inhibitors of human beta-arrestin and AP2 interaction. FITC-arrestin peptide / GST-AP2 beads, flow cytometry; AP2 beta2 appendage carries R879A mutation. 340,000 tested, 0.31% active. inhibition, % at 10 µM;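 active = inhibition above a set limit, near 3 SD of compounds lacking own fluorescence, cut at about 54% in these data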;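 also: plate controls were DMSO wells for no effect and 5 µM unlabelled arrestin peptide for full effect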
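Assay system: GST-AP2 R879A bound to glutathione beads, E. coli-expressed; Medium: PBS with 0.05% Tween 20 and 0.1% BSA; Also added: fluorescein-tagged arrestin peptide at 50 nM final; Timing: 12 min plus 1 h, RT; Measured by: flow cytometry, FL1 (488/535 nm); Evaluation: percent drop in bead-associated FITC signal.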
DAGLB inhibitor: blocks human DAGLB lipase activity; Q8NCG7; HEK293T DAGLB membrane lysate, EnzChek fluorogenic substrate; inhibition, % at 5.17 µM; 340,000 tested, 0.059% active; in the data active = inhibition above about 34%;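 also: 0% = enzyme with vehicle and 100% = wells lacking enzyme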
Target sequence (Q8NCG7 whole entry, looked up): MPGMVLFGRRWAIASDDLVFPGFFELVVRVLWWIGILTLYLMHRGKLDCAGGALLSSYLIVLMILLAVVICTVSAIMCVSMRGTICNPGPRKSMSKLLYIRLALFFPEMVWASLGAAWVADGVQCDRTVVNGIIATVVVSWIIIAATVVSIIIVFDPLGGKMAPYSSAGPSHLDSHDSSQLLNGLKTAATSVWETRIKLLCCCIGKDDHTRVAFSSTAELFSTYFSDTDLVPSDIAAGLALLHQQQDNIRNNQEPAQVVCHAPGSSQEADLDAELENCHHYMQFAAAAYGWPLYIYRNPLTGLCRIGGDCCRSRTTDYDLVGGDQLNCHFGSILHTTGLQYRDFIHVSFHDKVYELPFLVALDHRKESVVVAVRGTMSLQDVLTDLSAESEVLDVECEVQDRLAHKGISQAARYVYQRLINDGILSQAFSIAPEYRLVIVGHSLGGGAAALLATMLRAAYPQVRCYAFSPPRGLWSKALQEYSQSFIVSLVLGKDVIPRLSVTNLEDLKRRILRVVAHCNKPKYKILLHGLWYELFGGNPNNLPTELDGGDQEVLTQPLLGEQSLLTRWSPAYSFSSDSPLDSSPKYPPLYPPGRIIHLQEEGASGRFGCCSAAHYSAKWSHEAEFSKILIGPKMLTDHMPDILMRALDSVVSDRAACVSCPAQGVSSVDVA
HTR5A ag ctr: activates human HTR5A in OPRM1-OPRD1 agonist counter-screen. activation, % at 9.3 µM. HTR5A agonist assay, luminescence, cell-based. 340,000 tested, 0.61% active. P47898; in the data active = activation mostly above about 9.5%, no sharp cut-off; inactive = mostly below about 7.6%;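 also: 0% = cells with vehicle only and 100% = reference agonist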
OPRM1-OPRD1 ag: OPRM1-OPRD1 heterodimerization agonism. P35372+P41143. cells, luminescence. activation, % at 9.3 µM. 340,000 tested, 0.3% active; in the data active = activation above about 18%;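 also: 0% = vehicle-treated cells and 100% = reference agonist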
MOR-DOR inv ag: inverse agonist of human OPRM1-OPRD1 heterodimerization; cell-based MOR-DOR heterodimer luminescence, inverse agonism; 340,000 tested, 0.21% active; inhibition, % at 9.3 µM; P35372+P41143; in the data active = inhibition above about 22%, passing the limit was not always enough;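 also: 0% = cells with DMSO and 100% = wells without cells with DMSO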
HTR5A inv ag: counter-screen for OPRM1-OPRD1 inverse agonists: human HTR5A inverse agonism; inhibition, % at 9.3 µM; AID 504634; 340,000 tested, 0.083% active; HTR5A cell line, luminescence; P47898; in the data active = inhibition mostly above about 23%, no sharp cut-off; inactive = mostly below about 18%;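 also: 0% = cells with DMSO and 100% = no-cell wells with DMSO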
Arr AP2 CP1: inhibitors of human beta-arrestin and AP2 interaction; inhibition, % at 10 µM; shares compounds with Arr AP2 block; GST-AP2 beads, FITC arrestin peptide binding, flow cytometry; GST-fused beta2-adaptin appendage, R879A mutant; 1,300 tested, 2% active; AID 504908;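 active = inhibition above a set limit, roughly 3 SD of non-fluorescent compound noise, cut at about 38% in these data; inactive = inhibition at or below that limit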;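 also: loss of bead fluorescence from 50 nM FITC arrestin peptide bound to appendage; 0% = negative control wells and 100% = excess unlabelled arrestin peptide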
GST GSH counter: counter-screen for beta-arrestin AP2 inhibitors: GST-GSH bead binding | GST-fluorescein binding to GSH beads, fluorescence | inhibition, % at 10 µM | shares compounds with Arr AP2 block | 1,300 tested, 2% active;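 active = inhibition above 50%, about 3 SD of the inhibition seen with non-fluorescent compounds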;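 also: fluorescein maleimide labelled GST captured on 4 micron glutathione beads; higher means more loss of bead fluorescence from quenching or blocked binding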
Active calls of the source: *. This is a sample that favours compounds with a hit; in the whole collection about 1.4% have one here.

Screening CC(C)(O)C(=O)N=Nc1c(O)[nH]c2ccccc12 returned Arr AP2 block -1.9, DAGLB inhibitor 0.9, HTR5A ag ctr 3.0, OPRM1-OPRD1 ag -0.4, MOR-DOR inv ag 2.3 and HTR5A inv ag -7.8.
Cc1nn(Cc2ccc(Cl)cc2Cl)c(Cl)c1/C=C/C(=O)OCC(=O)NCC(F)(F)F was read as Arr AP2 block 81.4*, DAGLB inhibitor -10.9, HTR5A ag ctr 1.6, OPRM1-OPRD1 ag 4.0, MOR-DOR inv ag -23.3, HTR5A inv ag -2.4, Arr AP2 CP1 -4.1 and GST GSH counter -8.3.
Screening COc1ccc(CCNCC(O)Cn2c3ccccc3c3ccccc32)cc1OC (stereo unspecified) returned Arr AP2 block 57.6*, DAGLB inhibitor 1.4, HTR5A ag ctr 1.8, OPRM1-OPRD1 ag 8.7, MOR-DOR inv ag -44.7, HTR5A inv ag -5.2, Arr AP2 CP1 0.8 and GST GSH counter 3.8.
`CCOC(=O)C1CCN(c2cc3c(cc2NC(=O)c2ccccc2Br)n(C)c(=O)n3C)CC1` gave Arr AP2 block 33.6, DAGLB inhibitor 1.0, HTR5A ag ctr -2.4, OPRM1-OPRD1 ag -3.3, MOR-DOR inv ag 16.7, HTR5A inv ag -7.5, Arr AP2 CP1 8.3 and GST GSH counter -1.5.
Screening Cc1ccc(N(CC(=O)N2CCCCCC2)S(C)(=O)=O)c(C)c1 returned DAGLB inhibitor -2.9.
CCN1C(=O)[C@H]2[C@@H](c3ccc(C(F)(F)F)cc3)N[C@]3(CCCN(Cc4ccco4)C3=O)[C@H]2C1=O was read as DAGLB inhibitor -1.8.
`Cc1[nH]n(-c2ccccc2)c(=O)c1C=NCCc1ccccc1` gave Arr AP2 block 18.9, DAGLB inhibitor -1.4, HTR5A ag ctr 2.2, OPRM1-OPRD1 ag -2.3, MOR-DOR inv ag 11.9 and HTR5A inv ag -0.6.
For COc1ccccc1C(=O)Nc1nnc(S(=O)(=O)N2CCCCC2)s1 the results were Arr AP2 block 63.7*, DAGLB inhibitor 1.5, HTR5A ag ctr -2.3, OPRM1-OPRD1 ag 0.3, MOR-DOR inv ag -1.7, HTR5A inv ag 15.9, Arr AP2 CP1 5.6 and GST GSH counter -17.8.
CC(C)(C)NC(=O)C1Cc2ccccc2CN1C(=O)Nc1cccc(Cl)c1 (stereo unspecified) was read as Arr AP2 block 18.3, DAGLB inhibitor 3.8, HTR5A ag ctr -2.6, OPRM1-OPRD1 ag 0.5, MOR-DOR inv ag -2.7 and HTR5A inv ag 14.7.
`O=C(NN1C(=O)c2ccccc2NC1c1ccoc1)c1ccc([N+](=O)[O-])cc1` (stereo unspecified) gave Arr AP2 block 57.3*, DAGLB inhibitor -0.3, HTR5A ag ctr -2.9, OPRM1-OPRD1 ag 0.9, MOR-DOR inv ag -4.4, HTR5A inv ag 3.1, Arr AP2 CP1 -0.3 and GST GSH counter -8.2.
`O=C(NCc1ccccc1OC(F)(F)F)C1CCC(=O)N(CCc2ccccn2)C1` (stereo unspecified) gave Arr AP2 block 57.6*, DAGLB inhibitor -1.4, HTR5A ag ctr 3.2, OPRM1-OPRD1 ag 0.1, MOR-DOR inv ag -0.6, HTR5A inv ag -13.3, Arr AP2 CP1 3.2 and GST GSH counter -1.9.
`Cc1cc(Br)ccc1OCCNCc1ccccc1` gave Arr AP2 block 55.9*, DAGLB inhibitor -8.7, HTR5A ag ctr -0.1, OPRM1-OPRD1 ag 4.7, MOR-DOR inv ag -22.4, HTR5A inv ag -14.0, Arr AP2 CP1 -1.8 and GST GSH counter -13.2.
Screening O=C1CC(C(=O)O)C(c2ccccc2)c2ccccc21 (stereo unspecified) returned Arr AP2 block 55.2*, DAGLB inhibitor -0.3, HTR5A ag ctr 0.2, OPRM1-OPRD1 ag -0.2, MOR-DOR inv ag 0.9, HTR5A inv ag -0.6, Arr AP2 CP1 4.0 and GST GSH counter 11.4.
`Cc1ccc2[nH]c(=O)c(CN(CCCN3CCOCC3)C(=O)NC3CCCCC3)cc2c1` gave Arr AP2 block -18.6, DAGLB inhibitor 2.3, HTR5A ag ctr -4.6, OPRM1-OPRD1 ag -1.3, MOR-DOR inv ag 6.1, HTR5A inv ag 11.0, Arr AP2 CP1 -9.2 and GST GSH counter -6.4.
For O=C(Cc1ccccc1F)Nc1cc(S(=O)(=O)N2CCCCC2)ccc1N1CCOCC1 the results were DAGLB inhibitor 1.8.
Screening O=C(NCc1ccccc1OC(F)(F)F)C1CCC(=O)N(Cc2ccccn2)C1 (stereo unspecified) returned Arr AP2 block 15.8, DAGLB inhibitor -3.2, HTR5A ag ctr 6.0, OPRM1-OPRD1 ag -2.9, MOR-DOR inv ag 15.9 and HTR5A inv ag -2.6.
Screening Cc1ccc(C(=O)OCC(=O)NCc2ccc(Cl)cc2)s1 returned DAGLB inhibitor -3.4.
For CCC/C=C/c1ccc(CN2C(CC(C)C)C(=O)N(Cc3cn(CC4CCCCC4)nn3)CCS2(=O)=O)cc1 (stereo unspecified) the results were DAGLB inhibitor -8.9.
`CC(=O)Nc1ccc(C(=S)NCC2(N(C)C)CCCCC2)cc1` gave Arr AP2 block -15.5, DAGLB inhibitor -1.7, HTR5A ag ctr 0.3, OPRM1-OPRD1 ag -1.6, MOR-DOR inv ag 7.5 and HTR5A inv ag -0.9.
Screening COCCN(C(=O)CCCC(=O)Nc1ccccn1)C(C(=O)NC1CCCCC1)c1ccc(C)cc1 (stereo unspecified) returned Arr AP2 block 100.5*, DAGLB inhibitor 1.6, HTR5A ag ctr -4.1, OPRM1-OPRD1 ag -4.1, MOR-DOR inv ag 20.0, HTR5A inv ag 9.9, Arr AP2 CP1 -12.6 and GST GSH counter -4.0.
Screening COc1ccc(NC(=O)Nc2cc3oc4ccccc4c3cc2OC)cc1 returned Arr AP2 block 1.0, DAGLB inhibitor 14.6, HTR5A ag ctr 1.5, OPRM1-OPRD1 ag -3.1, MOR-DOR inv ag 15.7, HTR5A inv ag 1.6, Arr AP2 CP1 -11.0 and GST GSH counter 1.3.
Screening CC(C)CCN1CCN(Cc2ccc(C#CC(C)(C)O)s2)CC1CCO (stereo unspecified) returned Arr AP2 block 61.9*, DAGLB inhibitor -0.3, HTR5A ag ctr -2.8, OPRM1-OPRD1 ag 1.1, MOR-DOR inv ag -5.2, HTR5A inv ag 7.1, Arr AP2 CP1 23.4 and GST GSH counter -6.1.
For COc1ccccc1NS(=O)(=O)c1cccc(NC(=O)C2CC(=O)N(Cc3ccccc3)C2)c1 (stereo unspecified) the results were Arr AP2 block 60.2*, DAGLB inhibitor -0.3, HTR5A ag ctr 2.6, OPRM1-OPRD1 ag -0.7, MOR-DOR inv ag 3.4, HTR5A inv ag -7.2, Arr AP2 CP1 -2.6 and GST GSH counter -12.0.
Screening CCOC(=O)CCC1(C(=O)OC)C(=O)CCCCCC=C1C(=O)OC (stereo unspecified) returned DAGLB inhibitor -1.9.

Source: PubChem
